Series [1] concerns the target T1, Inositol hexakisphosphate kinase 1 (Homo sapiens, UniProt Q92551). Nature of the series: Inhibition of IP6K1 (unknown origin) incubated for 30 mins using IP6 as substrate in presence of ATP by ADP-Glo reagent based luminescence assay. To be noted: read-out: pIC50 (converted). The procedure, abridged: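 Luminescent ADP-Glo Max format adapted for IP6K, with purified enzyme and ATP at 1 mM, which is consumed as the kinase reaction proceeds. IC50 taken from the resulting inhibition data.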
Target sequence in this assay (Q92551 whole entry): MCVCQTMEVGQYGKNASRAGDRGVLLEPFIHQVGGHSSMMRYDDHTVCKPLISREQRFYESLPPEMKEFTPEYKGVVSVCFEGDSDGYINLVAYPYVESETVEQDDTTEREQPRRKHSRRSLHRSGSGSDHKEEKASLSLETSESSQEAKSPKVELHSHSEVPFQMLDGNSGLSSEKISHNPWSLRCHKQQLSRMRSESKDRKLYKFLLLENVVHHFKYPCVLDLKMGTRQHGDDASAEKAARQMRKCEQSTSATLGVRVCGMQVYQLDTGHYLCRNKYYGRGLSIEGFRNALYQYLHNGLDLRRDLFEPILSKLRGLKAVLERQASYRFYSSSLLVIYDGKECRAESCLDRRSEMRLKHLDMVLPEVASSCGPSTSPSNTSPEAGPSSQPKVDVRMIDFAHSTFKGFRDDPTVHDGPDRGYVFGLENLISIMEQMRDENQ

The target of series [2] is T1, Inositol hexakisphosphate kinase 1. Nature of the series: Binding affinity to IP6K1 (unknown origin) assessed as change in melting temperature by SYPRO orange dye-based assay. Summed up: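 Thermal shift format. Purified IP6K1 heated across a temperature gradient with the ligand at several concentrations. Binding read as the rise in protein melting temperature, including the maximal Tm shift (TmMax).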
Target sequence in this assay (Q92551 whole entry, looked up): as the sequence (Q92551 whole entry) above

The target is the same in series [3]. Nature of the series: Binding affinity to IP6K1 (unknown origin) assessed as change in melting temperature at 11.1 uM by SYPRO orange dye based assay.
Target sequence in this assay (Q92551 whole entry, looked up): as the sequence (Q92551 whole entry) above
A short description of series [4]: Solubility of compound in 2% DMSO by LC-MS/MS analysis. The series is classed as physicochemical.
Series [5] is described as follows: Half life in human microsomes at 1 uM incubated for 5 to 60 mins in presence of NADPH by LC-MS/MS analysis. The class given is ADME, Microsome.
The nature of series [6]: Half life in mouse microsomes at 1 uM incubated for 5 to 60 mins in presence of NADPH by LC-MS/MS analysis.

In the case of `COCCNc1nc(NCCc2ccccc2)nc2[nH]cnc12`, the IC50 in series [1] is 79.4 µM.
As a reminder, the ΔTm is the shift of the melting midpoint relative to a reference. Consider `COCCNc1nc(NCCc2c[nH]c3cc(OC)ccc23)nc2[nH]cnc12`, for which the thermal shift (ΔTm) in series [2] was 4.7 °C; in series [3], 3.6 °C. Besides, the IC50 in series [1] is 2.75 µM.
As for `COCCNc1nc(NCCc2c[nH]c3ccccc23)nc2cc[nH]c12`, in series [1], the IC50 is over 200 µM.
In the case of `COCCNc1nc(NCCc2c[nH]c3ccc(Cl)cc23)nc2[nH]cnc12`, in series [1], the IC50 was 26.9 µM.
Turning to `COCCNc1nc(NCCc2c[nH]c3ccc(OC)cc23)nc2[nH]cnc12`, in series [1], the IC50 was 138 µM.
On the same count and under the same terms, as for `COCCNc1nc(NCCc2ccc(F)cc2)nc2[nH]cnc12`, the figure is 89.1 µM.
On to `COCCNc1nc(NCCc2cccc3ccccc23)nc2[nH]cnc12`, for which, in series [1], the IC50 is 93.3 µM.
As for `O=c1cc(CNc2nc(NCCc3c[nH]c4ccccc34)nc3[nH]cnc23)cc[nH]1`, the IC50 in series [1] was 10 µM.
On the same count and under the same terms, then `COCCNc1nc(NCCc2c[nH]cn2)nc2[nH]cnc12`, with over 200 µM; and `COCCN(C)c1nc(NCCc2c[nH]c3ccccc23)nc2c1ncn2C`, with over 200 µM.
Regarding `COCCNc1nc(NCCc2c[nH]c3ccccc23)nc2c1ncn2C`, the IC50 in series [1] was over 200 µM.
Usually half-life stands for how long it takes for the measured level to halve. On to `O=[N+]([O-])c1ccc(CNc2nc(NCc3cccc(C(F)(F)F)c3)nc3[nH]cnc23)cc1`, for which the thermal shift (ΔTm) in series [2] turned out to be 3.3 °C; in series [3], 1.8 °C. In series [4], the solubility result is given as “Insoluble”. Further, the half-life at 1 µM came out at 32 min in series [5] and 9 min in series [6]. Moreover, the IC50 in series [1] was over 200 µM.
`FC(F)(F)c1cccc(CNc2nc(NCc3ccccc3)c3nc[nH]c3n2)c1`: the IC50 in series [1] was over 200 µM.
Still for that read-out and setting: as for `COCCNc1nc(NCCc2ccccc2OC)nc2[nH]cnc12`, the figure is 11.2 µM; as for `N#Cc1ccc(CNc2nc(NCCc3c[nH]c4ccccc34)nc3[nH]cnc23)cc1`, 46.8 µM.
Turning to `COCCNc1nc(NCCc2c[nH]c3ccccc23)nc2[nH]cnc12`, the shift in melting temperature (ΔTm) in series [2] came out at 4.3 °C; in series [3], 2.4 °C. Moreover, the IC50 in series [1] is 8.32 µM.
`COCCNc1nc(NCCCc2c[nH]c3ccccc23)nc2[nH]cnc12`: in series [1], the IC50 is 69.2 µM.
On to `COCCNc1nc(NCCc2c[nH]c3ccc(O)cc23)nc2[nH]cnc12`, for which the IC50 in series [1] was 31.6 µM.
For `COCCNc1nc(NCc2cccc(C(F)(F)F)c2)nc2[nH]cnc12`, the IC50 in series [1] was 117 µM.
In the case of `Cc1[nH]c2ccccc2c1CCNc1nc(NCc2ccc(=O)[nH]c2)c2nc[nH]c2n1`, in series [1], the IC50 is 3.02 µM.
On the same count and under the same terms, as for `COCCNc1nc(N(C)CCc2c[nH]c3ccccc23)nc2nc[nH]c12`, the figure is over 200 µM; as for `COCCNc1nc(NCCc2c[nH]c3ccc(C)cc23)nc2[nH]cnc12`, 123 µM.
Still for that read-out and setting: then `c1ccc2c(CCNc3nc(NCc4ccc5nonc5c4)c4nc[nH]c4n3)c[nH]c2c1`, with 151 µM; and `COCCNc1nc(NCCc2c(C)[nH]c3ccccc23)nc2[nH]cnc12`, with 1.95 µM.
`COCCNc1nc(NCCc2cn(C)c3ccccc23)nc2nc[nH]c12`: the IC50 in series [1] is 31.6 µM.
On the same count and under the same terms, then `COCCNc1nc(NCCc2c[nH]c3ccccc23)nc2[nH]ccc12`, with over 200 µM; and `O=c1ccc(CNc2nc(NCCc3c[nH]c4ccccc34)nc3[nH]cnc23)c[nH]1`, with 1.74 µM; and `FC(F)(F)c1cccc(CNc2nc(NCCc3ccccc3)c3nc[nH]c3n2)c1`, with over 200 µM.

The values above are taken from ChEMBL document CHEMBL4396947, “Synthesis and characterization of novel isoform-selective IP6K1 inhibitors” (Bioorg Med Chem Lett, 2019).
